Test results published in ChEMBL document CHEMBL4033789, “Discovery of a New Four-Leaf Clover-Like Ligand as a Potent c-MYC Transcription Inhibitor Specifically Targeting the Promoter G-Quadruplex” (J Med Chem, 2018).
Active and inactive are the calls of the source. The calls are words filed in the database; no cut-off is given here.

Assays:
A-375 = experiment: Cytotoxicity against human A375 cells assessed as reduction in cell viability after 24 hrs by MTT assay; format: functional, cell-based; conditions: A-375, 24 h
In short: (§1)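 Cells seeded at 5.0×10^3 per well, exposed to compound for 24 h; MTT (2.5 mg/mL) added for 4 h, formazan dissolved in DMSO, OD read at 570 nm. Triplicate; IC50 from curves of mean OD against concentration.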

HeLa = experiment: Cytotoxicity against human HeLa cells assessed as reduction in cell viability after 24 hrs by MTT assay; format: functional, cell-based; in short: as §1
[1] = Binding affinity to 1 uM c-MYC promoter G-quadruplex pu22 DNA (unknown origin) at 1 uM after 1 min by fluorescence spectroscopic analysis
In short: (§2)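 Fluorescence emission spectra of 1 µM compound mixed with 1 µM pre-annealed oligonucleotide (G-quadruplexes folded in 100 mM KCl by heating to 95 °C for 5 min, slow cooling), in Tris-HCl buffer.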

Huh-7 = experiment: Cytotoxicity against human Huh7 cells assessed as reduction in cell viability after 24 hrs by MTT assay; format: functional, cell-based; conditions: Huh-7, 24 h; in short: as §1
BJ = experiment: Cytotoxicity against human BJ cells assessed as reduction in cell viability after 24 hrs by MTT assay; format: cell-based; in short: as §1
[2] = Cytotoxicity against mouse primary mesangial cells assessed as reduction in cell viability after 24 hrs by MTT assay; format: cell-based; in short: as §1
SiHa [3] = experiment: Cytotoxicity against human SiHa cells assessed as reduction in cell viability after 24 hrs by MTT assay; format: functional, cell-based; in short: as §1
[4] = Binding affinity to 1 uM hybrid telomeric htg22 G-quadruplex DNA (unknown origin) at 1 uM after 1 min by fluorescence spectroscopic analysis; format: ADME; in short: as §2
[5] = Binding affinity to 1 uM antiparallel HRAS G-quadruplex DNA (unknown origin) at 1 uM after 1 min by fluorescence spectroscopic analysis; format: ADME; in short: as §2
[6] = Binding affinity to 1 uM G-triplex DNA (unknown origin) at 1 uM after 1 min by fluorescence spectroscopic analysis
[7] = Binding affinity to 1 uM i-motif DNA (unknown origin) at 1 uM after 1 min by fluorescence spectroscopic analysis
SiHa [8] = experiment: Antitumor activity against human SiHa cells xenografted in nude BALB/c mouse assessed as tumor growth inhibition at 1 mg/kg, ip administered every other day for 24 days; format: functional, organism-based
In short: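 BALB/c nude mice (5 weeks old) given 1×10^7 SiHa cells subcutaneously in right flank; at ~50 mm3 tumor volume, randomized (10 per group) and dosed intraperitoneally every other day for 24 days; controls got equal-volume saline. Caliper volume as 1/2 × length × width2; tumors weighed at end; inhibition rate = (1 − mean treated tumor weight/mean control tumor weight) × 100%.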

Mus musculus [9] = experiment: Toxicity in nude BALB/c mouse xenografted with human SiHa cells assessed as body weight reduction at 1 mg/kg, ip administered every other day for 24 days; format: organism-based; conditions: in vivo, 576 h
In short: (§3)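 BALB/c nude mice, 5 weeks old, implanted subcutaneously in right flank with 1×10^7 SiHa cells; at ~50 mm3 tumor, 10 per group dosed ip every other day for 24 days, saline control; body weight measured daily, viscera weighed at sacrifice; mean ± SEM, Student's t test versus saline.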

Mus musculus [10] = experiment: In vivo stabilization of c-Myc G-quadruplex DNA in human SiHa cells xenografted in nude BALB/c mouse assessed as decrease in c-Myc expression at 1 mg/kg, ip administered every other day for 24 days by immunohistochemistry; format: functional, organism-based
Mus musculus [11] = experiment: Toxicity in nude BALB/c mouse xenografted with human SiHa cells assessed as viscera weight reduction at 1 mg/kg, ip administered every other day for 24 days; format: organism-based; conditions: in vivo, 576 h; in short: as §3

SMILES	Activity [1]	Activity [4]	Activity [5]	Activity [6]	Activity [7]	IC50 (A-375) [µM]	IC50 (HeLa) [µM]	IC50 (Huh-7) [µM]	IC50 (BJ) [µM]	IC50 [2] [µM]	IC50 (SiHa [3]) [µM]	TGI (SiHa [8])	Activity (Mus musculus [9])	Activity (Mus musculus [10])	Activity (Mus musculus [11])
CCn1c2ccccc2c2cc(-c3nc(-c4ccc(N5CCN(C)CC5)cc4)c(-c4ccc(N5CCN(C)CC5)cc4)[nH]3)ccc21						2.3	2.5	2.7	2.8	3.1	2.3				
CCn1c2ccccc2c2cc(-c3nc(-c4ccc(F)cc4)c(-c4ccc(F)cc4)n3-c3ccc(OC)cc3)ccc21	inactive	Not Active	Not Active			> 80	> 80	> 80	> 80	> 80	> 80				
COc1cccc2c1C(=O)c1c(O)c3c(c(O)c1C2=O)C[C@@](O)(C(=O)CO)C[C@@H]3O[C@H]1C[C@H](N)[C@H](O)[C@H](C)O1 [DOXORUBICIN]												Active	Toxic	Active	Toxic

The next lines start with results.

Activity [1]	Activity [4]	Activity [5]	Activity [6]	Activity [7]	SMILES	IC50 (A-375) [µM]	IC50 (HeLa) [µM]	IC50 (Huh-7) [µM]	IC50 (BJ) [µM]	IC50 [2] [µM]	IC50 (SiHa [3]) [µM]	TGI (SiHa [8])	Activity (Mus musculus [9])	Activity (Mus musculus [10])	Activity (Mus musculus [11])
Active					CCn1c2ccccc2c2cc(-c3nc(-c4ccc(F)cc4)c(-c4ccc(F)cc4)[nH]3)ccc21	> 80	> 80	> 80	> 80	> 80	> 80				
Active	Not Active	Not Active	inactive	inactive	CCn1c2ccccc2c2cc(-c3nc(-c4ccc(N5CCN(C)CC5)cc4)c(-c4ccc(F)cc4)[nH]3)ccc21	7.4	15.3	12.4	13.9	17.3	30.1				
